Assay [1] addresses T1, Leukotriene A-4 hydrolase (Homo sapiens) (UniProt P09960).
T1 sequence (whole entry): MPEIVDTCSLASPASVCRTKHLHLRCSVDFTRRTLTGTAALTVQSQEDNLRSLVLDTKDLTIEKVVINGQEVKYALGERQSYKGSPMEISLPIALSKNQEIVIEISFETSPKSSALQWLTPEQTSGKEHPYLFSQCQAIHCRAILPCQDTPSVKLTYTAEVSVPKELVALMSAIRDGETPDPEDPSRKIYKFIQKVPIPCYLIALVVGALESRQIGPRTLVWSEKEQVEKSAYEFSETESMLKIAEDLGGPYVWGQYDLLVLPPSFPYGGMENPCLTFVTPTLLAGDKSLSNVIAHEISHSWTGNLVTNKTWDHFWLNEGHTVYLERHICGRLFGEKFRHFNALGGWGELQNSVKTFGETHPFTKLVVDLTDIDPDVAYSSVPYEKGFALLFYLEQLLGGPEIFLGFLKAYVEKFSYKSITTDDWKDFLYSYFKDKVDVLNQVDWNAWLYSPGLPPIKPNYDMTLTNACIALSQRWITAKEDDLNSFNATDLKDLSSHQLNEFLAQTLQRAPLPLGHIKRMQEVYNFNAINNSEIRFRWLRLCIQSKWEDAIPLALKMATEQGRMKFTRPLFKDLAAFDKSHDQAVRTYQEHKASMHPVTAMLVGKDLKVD
Briefly: Inhibition of epoxide hydrolase activity of human recombinant leukotriene A4 hydrolase expressed in Escherichia coli assessed as LTB4 production at 100 uM by RP-HPLC.

For assay [2], the target named is T1, Leukotriene A-4 hydrolase (Homo sapiens). Briefly: Activation of aminopeptidase activity of human recombinant leukotriene A4 hydrolase expressed in Escherichia coli by spectrophotometry in presence of >0.65 mM […]. Summed up: (§1)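 Recombinant human LTA4H, expressed from a pET 21a construct in E. coli and purified by ammonium sulfate precipitation, anion-exchange and gel filtration. Aminopeptidase activity was read spectrophotometrically as p-nitroanilide released from Ala-pNA. Values are the average of three experiments with standard deviation. Substrate dependence was examined by Lineweaver–Burk analysis to give apparent Km, Vmax, KA, α and β.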

Assay [3] shares this target. Nature of the assay: Inhibition of aminopeptidase activity of human recombinant leukotriene A4 hydrolase expressed in Escherichia coli by spectrophotometry in presence of <0.65 mM […]. In short, it runs like this: as §1
The target is the same in assay [4]. Briefly: Activation of aminopeptidase activity of human recombinant leukotriene A4 hydrolase expressed in Escherichia coli assessed as p-nitroanilide release at 100 uM by spectrophotometry. In short, it runs like this: as §1
The target of assay [5] is T2, Leukotriene A-4 hydrolase (Homo sapiens, UniProt P09960).
T2 sequence (P09960 whole entry): T1 sequence (whole entry)
Briefly: Activation of aminopeptidase activity of human recombinant leukotriene A4 hydrolase expressed in Escherichia coli assessed as p-nitroanilide release by spectrophotometry. Summed up: as §1

Assay [6] deals with T2, Leukotriene A-4 hydrolase. Briefly: Inhibition of aminopeptidase activity of human recombinant leukotriene A4 hydrolase expressed in Escherichia coli assessed as p-nitroanilide release by spectrophotometry. In short, it runs like this:
as §1

For assay [7], the target named is T2, Leukotriene A-4 hydrolase. Briefly: Inhibition of epoxide hydrolase activity of human recombinant leukotriene A4 hydrolase expressed in Escherichia coli assessed as LTB4 production by RP-HPLC.

The structures appear in SMILES notation. Activity calls are given as the source filed them. The calls are words filed in the database; no cut-off is given here.

Take `CCCOc1ccc(Oc2ccccc2)cc1`: in assay [1], the outcome was inactive. Besides, the result in assay [2] and in assay [3] was Active.

Regarding `CCOc1ccc(Oc2ccc(O)cc2)cc1`, the result in assay [1] was inactive. The result in assay [4] was Active. For the same compound, in assay [5], the AC50 was 14.8 µM.

For `COc1ccc(Oc2ccc(O)cc2)cc1`, in assay [1], the result was inactive. Besides, the result in assay [4] was Active. Also, in assay [5], the AC50 was 17 µM.

`CCCCOc1ccc(Oc2ccc(O)cc2)cc1`: in assay [1], the result was inactive. In assay [6], the IC50 came to 5.56 µM.

Take `CCCOc1ccc(Oc2ccc(O)cc2)cc1`: the result in assay [1] was inactive. In addition, the IC50 in assay [6] is 5.69 µM.

Consider `COc1ccc(Oc2ccccc2)cc1`, for which the result in assay [1] was inactive. Further, the outcome in assay [4] was Active. The AC50 in assay [5] came out at 3.39 µM.

With `CCCCCOc1ccc(Oc2ccc(O)cc2)cc1`, in assay [1], the result was inactive. In addition, the concentration for half-maximal inhibition (IC50) in assay [6] stood at 2.48 µM.

Regarding `NCCOc1ccc(Oc2ccccc2)cc1`, the concentration for half-maximal inhibition (IC50) in assay [7] was determined as 0.035 µM; in assay [6] it was 0.228 µM.

For the compound `Oc1ccc(Oc2ccccc2)cc1`, the result in assay [1] was inactive. For the same compound, the result in assay [4] was Active. Besides, the AC50 in assay [5] worked out at 11.1 µM.

With `CCOc1ccc(Oc2ccccc2)cc1`, the result in assay [1] was inactive. Besides, the outcome in assay [4] was Active. In addition, the AC50 in assay [5] turned out to be 2.82 µM.

As to `CCCCCOc1ccc(Oc2ccccc2)cc1`, the outcome in assay [1] was inactive. Also, the IC50 in assay [6] is 4.13 µM.

As to `CCCCOc1ccc(Oc2ccccc2)cc1`, in assay [1], the outcome was inactive. Besides, in assay [6], the IC50 is 5.72 µM.

As to `c1ccc(Oc2ccccc2)cc1` [DIPHENYLETHER], in assay [1], the outcome was inactive. In assay [4], the result was Active. Besides, the half-maximal activity concentration (AC50) in assay [5] is 6.01 µM.

A word on the AC50: it is the concentration giving half of the maximal activity seen. The term IC50 denotes the concentration needed to halve the response being measured.

These data come from ChEMBL document CHEMBL1152166, “Activation and inhibition of leukotriene A4 hydrolase aminopeptidase activity by diphenyl ether and derivatives” (Bioorg Med Chem Lett, 2008).
